Results on 22 compounds are retold here after ChEMBL document CHEMBL1158394, “Diversity-oriented synthesis of furo[3,2-f]chromanes with antimycobacterial activity” (Eur J Med Chem, 2009).

For this experiment, the system named is Mycobacterium tuberculosis variant bovis BCG. The experiment in a line: Antimycobacterial activity against Mycobacterium bovis BCG Pasteur after 6 days by microdilution resazurin assay. It counts as functional. To be noted: 144 h. The method in brief: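 Microdilution resazurin assay with M. bovis BCG inoculum grown in Dubos medium with 10% ADC. Drugs (DMSO stocks of 50 mg/mL) are twofold serially diluted in 96-well plates, with DMSO and isoniazid controls, then incubated at 37 °C. Resazurin (0.01% w/v) is added and incubation continues 24 h. MIC95 is the amount giving >95% growth inhibition, in µg/mL. Duplicate runs in two independent experiments.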
(Broth dilution looks for growth in wells or tubes with falling amounts of substance.)

≈ marks a conversion by molar mass, not a printed value.

The compound `Cc1c(-c2ccncc2)oc2ccc3c(c12)C=CC(C)(C)O3` displayed an MIC95 of 6.2 µg/mL (≈ 21.3 µM).
Under `CC1(C)C=Cc2c(ccc3oc(-c4ccncc4)cc23)O1` stands 6.2 µg/mL (≈ 22.4 µM).
In the case of `Cc1c2c(c3cc(/C=C/c4cccnc4)oc3c1C)CCC(C)(C)O2`, the MIC95 is 6.2 µg/mL (≈ 18.6 µM).
Under `Cc1c2c(c3cc(-c4ccncc4)oc3c1C)CCC(C)(C)O2` stands 3.1 µg/mL (≈ 10.1 µM).
The compound `CC1(C)CCc2c(ccc3oc(-c4cccnc4)c(CCCO)c23)O1` gave an MIC95 of 6.2 µg/mL (≈ 18.4 µM).
Under `Cc1c2c(c3cc(-c4cnccn4)oc3c1C)CCC(C)(C)O2` stands 25 µg/mL (≈ 81.1 µM).
Compound `Cc1c2c(c3cc(-c4cccnc4)oc3c1C)CCC(C)(C)O2` displayed an MIC95 of 3.1 µg/mL (≈ 10.1 µM).
Under `Cc1c2c(c3cc(Cc4ccc(Cl)cc4)oc3c1C)CCC(C)(C)O2` stands over 100 µg/mL; under `Cc1c2c(c3cc(Cc4cccs4)oc3c1C)CCC(C)(C)O2`, over 100 µg/mL; under `Cc1c2c(c3cc(-c4ccc(NCCCN(C)C)nc4)oc3c1C)CCC(C)(C)O2`, 6.2 µg/mL (≈ 15.2 µM).
`Cc1c2c(c3cc(-c4ccc(Cl)nc4)oc3c1C)CCC(C)(C)O2` had an MIC95 of over 100 µg/mL.
Under `CC(=O)OCc1cc2c3c(c(C)c(C)c2o1)OC(C)(C)CC3` stands over 100 µg/mL; under `Cc1c2c(c3cc(CCC(=O)N4CCOCC4)oc3c1C)CCC(C)(C)O2`, over 100 µg/mL; under `Cc1c2c(c3cc(Cc4cccnc4)oc3c1C)CCC(C)(C)O2`, 6.2 µg/mL (≈ 19.3 µM).
Under `Cc1c2c(c3cc(CCc4cccnc4)oc3c1C)CCC(C)(C)O2` stands 3.1 µg/mL (≈ 9.24 µM); under `CC1(C)CCc2c(ccc3oc(-c4ccncc4)c(CCCO)c23)O1`, 12.5 µg/mL (≈ 37 µM).
For the compound `Cc1c2c(c3cc(-c4ccccn4)oc3c1C)CCC(C)(C)O2`, the MIC95 was over 100 µg/mL.
Take `Cc1c2c(c3cc(-c4ccc[n+]([O-])c4)oc3c1C)CCC(C)(C)O2`: the MIC95 stood at 12.5 µg/mL (≈ 38.7 µM).
As to `Cc1c2c(c3cc(-c4ccc(-c5nn[nH]n5)nc4)oc3c1C)CCC(C)(C)O2`, the MIC95 amounted to 25 µg/mL (≈ 66.6 µM).
Under `Cc1c2c(c3cc(-c4cccs4)oc3c1C)CCC(C)(C)O2` stands over 100 µg/mL.
Under `COC(=N)c1ccc(-c2cc3c4c(c(C)c(C)c3o2)OC(C)(C)CC4)cn1` stands 6.2 µg/mL (≈ 17 µM); under `NNC(=O)c1ccncc1` [ISONIAZID], 0.4 µg/mL (≈ 2.92 µM).
